Assay outcomes as filed in PubChem BioAssay.
Only some compounds are listed: those with a hit (about 0.77% of all), similar ones and a draw of the others.
bIAP inhibitor: intestinal alkaline phosphatase (bovine) inhibition; inhibition, % at 20 µM; AID 1019; purified bovine IAP, CDP-star luminescence, 30 min; 190,000 tested, under 10 active;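 active = over 50% inhibition of intestinal alkaline phosphatase at 20 µM in the single-dose screen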
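System: Purified bovine intestinal alkaline phosphatase (IAP) enzyme | Input: IAP diluted 1/65,000,000 in the well | Also added: CDP-star chemiluminescent phosphatase substrate, 30 µM final | Dosing: 20 µM single dose | Times: Enzyme reaction for 30 min at room temperature | Detection: Luminescence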
hIAP activ: human IAP activation; actives 0.16% (n = 330,000); P09923; activation factor at 10 µM; purified human IAP, CDP-Star luminescence, 30 min; active compounds read high; 1 = vehicle-only enzyme, 0 = enzyme-free background; AID 2524;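 active = activation factor of the enzyme at least 2-fold when tested at 20 µM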
Target sequence (P09923 whole entry, looked up): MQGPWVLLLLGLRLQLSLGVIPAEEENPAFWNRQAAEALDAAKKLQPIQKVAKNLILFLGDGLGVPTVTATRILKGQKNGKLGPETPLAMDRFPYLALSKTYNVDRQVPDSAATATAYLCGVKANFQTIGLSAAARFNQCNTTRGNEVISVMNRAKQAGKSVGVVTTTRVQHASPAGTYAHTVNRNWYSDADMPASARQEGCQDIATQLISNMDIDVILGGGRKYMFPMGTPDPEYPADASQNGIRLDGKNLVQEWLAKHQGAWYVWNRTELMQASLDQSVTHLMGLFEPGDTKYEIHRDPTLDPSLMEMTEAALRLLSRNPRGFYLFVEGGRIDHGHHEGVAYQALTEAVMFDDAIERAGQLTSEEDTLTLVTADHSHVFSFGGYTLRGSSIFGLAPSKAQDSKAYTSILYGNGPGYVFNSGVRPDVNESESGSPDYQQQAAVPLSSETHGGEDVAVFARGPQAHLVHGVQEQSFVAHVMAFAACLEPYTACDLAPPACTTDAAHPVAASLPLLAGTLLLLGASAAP
bIAP activator: increases bovine intestinal alkaline phosphatase activity | AID 1016 | actives 0.17% (n = 200,000) | activation factor at 20 µM | purified bovine IAP, CDP-star luminescence, 30 min; active compounds read high; fold of DMSO-control signal, blank-subtracted;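 active = activation factor of 2 or more at 20 µM, a signal rise over negative controls twice the positive control's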
mIAP activ: mouse IAP activation; actives 0.24% (n = 330,000); muIAP, CDP-Star luminescence, 30 min; active compounds read high; 1 = vehicle-only enzyme signal, 0 = enzyme-free wells; activation factor at 10 µM; AID 2805;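 active = activation factor of at least 2 at 20 µM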
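Assay system: mouse IAP enzyme; Reagent: CDP-Star chemiluminescent phosphatase substrate; Compound: DMSO-dissolved test compounds; Incubation: 30 min, room temperature; Technique: luminescence from enzymatic CDP-Star hydrolysis; Controls: DMSO-only wells and no-enzyme negative control.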
hIAP inh: blocks human intestinal alkaline phosphatase | P09923 | purified IAP, CDP-Star luminescence, 30 min | inhibition, % at 10 µM | actives 0.12% (n = 330,000);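 active = inhibition reaching a set limit with compound at 10 µM in the primary screen, cut at about 35% in these data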;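 note: plate controls were DMSO wells with enzyme for no effect and no-enzyme buffer wells for full effect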
mIAP inh: mouse IAP inhibition; inhibition, % at 10 µM; actives 0.2% (n = 330,000); purified mouse IAP, CDP-Star luminescence, 30 min;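 active = inhibition of at least 40% at 10 µM in the primary screen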;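 note: plate controls were DMSO with enzyme for no effect and no enzyme wells for full effect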
hIAP act conf: human IAP activation confirmation | activation (%Activity, negative = activation), % at 8.3 µM | purified IAP, CDP-Star luminescence, 30 min; active compounds read low | AID 434926 | actives 10% (n = 880) | shares compounds with hIAP activ;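 active = at least twofold enzyme activation in any of six single-dose repeats, which the averaged readout prints as negative percent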
Active calls of the source: *; · = not tested or not shown.

SMILES	bIAP inhibitor	hIAP activ	bIAP activator	mIAP activ	hIAP inh	mIAP inh	hIAP act conf
c1ccc(Nc2ccnc(Nc3ccccc3)n2)cc1	·	2.8*	·	1.1	-177	-11	-44*
Cc1cc(C)n2nc(CC(=O)NNC(=O)COc3cccc(C)c3C)nc2n1	·	2.1*	·	0.91	-106	10	-26
COc1ccc(C2Nc3ccccc3C(=O)N2O)cc1OC (centres undefined)	-3	1	1	0.96	0	4	·
O=C(NNC(=S)NC(=O)c1ccc(F)cc1)c1ccncc1	·	2.1*	·	0.77	-112	23	-56
COc1cc(NCCC(=O)c2cccs2)c(OC)cc1Cl	21	0.92	0.8	0.82	8	18	·
O=C(CSc1nnc(-c2ccccn2)o1)Nc1ccccc1Cl	·	1.4	·	0.95	-38	5	·
CN1CCN(CCCNc2c(C=O)c(=O)[nH]c3ccccc23)CC1	·	1	·	1	0	-1	·
CC(=O)c1ccc(S(=O)(=O)N2CCC(NC(=O)Nc3cccc(F)c3)CC2)cc1	-13	1.2	1.1	1.2	-21	-21	·
COc1c(C)cccc1C(=O)NC(=S)Nc1ccccc1N1CCCC1	·	0.65	·	0.89	35*	11	-34
O=C(O)c1ccccc1C(=O)Nc1cc(-c2ccccc2)[nH]n1	·	0.61	·	0.89	39*	12	62
N#Cc1c(SCC(=O)Nc2ccc(C(F)(F)F)cc2)sc2c(O)cc(=O)[nH]c12	·	0.95	·	0.68	5	32	·
C/C(=N\Nc1ccc([N+](=O)[O-])cc1[N+](=O)[O-])C(C)C(C)C (centres undefined)	35	0.68	0.7	0.98	32	2	·
Cc1ccc(NC(=O)C2CCCN(S(=O)(=O)c3ccc4[nH]c(=O)ccc4c3)C2)c(C)c1 (centres undefined)	·	0.98	·	0.9	2	10	·
C=CCn1c(CNS(=O)(=O)c2ccc(Cl)cc2)n[nH]c1=S	·	0.58	·	0.83	42*	16	-26
Cc1nn(CC(=O)O)c(C)c1NC(=O)c1cccs1	·	0.58	·	1	42*	-2	14
CC(C)COc1ccc(C(=O)Nc2ncn[nH]2)cc1	·	1.1	·	1.1	-10	-12	·
Nc1nnc(Cc2ccccc2)s1	14	1.1	0.9	1	-14	-2	·
Cc1ccc(NC(=O)CN(C(=O)N2CCN(C)CC2)S(=O)(=O)c2ccc(C)cc2)cc1	·	0.92	·	0.97	8	3	·
Cc1ccc(SCc2nc3ccccc3[nH]2)cc1	-4	1.1	1	0.98	-8	2	·
Cc1c(C(=O)N2CCCC2)c(S(=O)(=O)N2CCN(c3ccccc3F)CC2)c(C)n1C	·	1	·	0.96	-4	4	·
Cc1ccc(O)c(N/C=C/C(=O)c2ccc(F)cc2)c1	·	2.8*	·	0.94	-185	6	-120*
O=C(N/N=C/c1cccc([N+](=O)[O-])c1)c1nc2ccccc2c(=O)[nH]1	·	2.4*	·	0.74	-140	26	33
COc1cc(C(=O)NCC(=O)N/N=C/c2ccc(-c3ccc([N+](=O)[O-])cc3)o2)cc(OC)c1OC	·	0.64	·	0.86	36*	14	19
CCOC(=O)CSc1nnc(Cc2ccccc2)n1-c1ccc(C)cc1	20	1.1	0.8	0.82	-13	18	·
COC(=O)c1ccccc1NC(=O)NCCc1ccccc1OC	-3	1	1	0.99	-2	1	·
O=C1/C(=C/c2ccc(O)cc2)SC(=S)N1CC1CCCO1 (centres undefined)	·	0.62	·	0.69	38*	31	12
Cc1ccc(NC(=S)NC2CC3CCC(C2)N3Cc2ccco2)cc1C (centres undefined)	0	1.2	1	1.4	-19	-42	·
Cc1nn(C)c(C(=O)NNC(=S)NCc2ccccc2)c1Cl	·	2*	·	0.85	-104	15	-141*
CC(C)N(Cc1nc2ccccc2[nH]1)C(C)C	3	0.91	1	1	9	-1	·
